Data as given in ChEMBL document CHEMBL1154352, “Toll-like receptor 7 selective synthetic oligoribonucleotide agonists: synthesis and structure-activity relationship studies” (J Med Chem, 2009).
Calls of active or inactive are those of the source. The calls are words filed in the database; no cut-off is given here.

Assays:
Splenocyte [1] = assay: Immunomodulatory activity in C57BL/6 mouse splenocytes bearing TLR7 receptor assessed as IL12 release at 100 ug/ml after 24 hrs by ELISA; format: functional, cell-based
Method in brief: (§1)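 C57BL/6 splenocytes in RPMI 1640 with 10% FBS, penicillin/streptomycin, 2 mM L-glutamine, plated at 5 × 10^6 cells/mL; compounds in PBS added, 37 °C for 24 h. Supernatant IL-12 and IL-6 by ELISA; representative of three independent experiments.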

[2] = target: Toll-like receptor 3 (Homo sapiens) (UniProt O15455); assay: Activation of human TLR3 expressed in HEK293 assessed as induction of NF-kappaB activity reporter gene assay; format: cell-based
Chain of Toll-like receptor 3 (Homo sapiens) (O15455 whole entry): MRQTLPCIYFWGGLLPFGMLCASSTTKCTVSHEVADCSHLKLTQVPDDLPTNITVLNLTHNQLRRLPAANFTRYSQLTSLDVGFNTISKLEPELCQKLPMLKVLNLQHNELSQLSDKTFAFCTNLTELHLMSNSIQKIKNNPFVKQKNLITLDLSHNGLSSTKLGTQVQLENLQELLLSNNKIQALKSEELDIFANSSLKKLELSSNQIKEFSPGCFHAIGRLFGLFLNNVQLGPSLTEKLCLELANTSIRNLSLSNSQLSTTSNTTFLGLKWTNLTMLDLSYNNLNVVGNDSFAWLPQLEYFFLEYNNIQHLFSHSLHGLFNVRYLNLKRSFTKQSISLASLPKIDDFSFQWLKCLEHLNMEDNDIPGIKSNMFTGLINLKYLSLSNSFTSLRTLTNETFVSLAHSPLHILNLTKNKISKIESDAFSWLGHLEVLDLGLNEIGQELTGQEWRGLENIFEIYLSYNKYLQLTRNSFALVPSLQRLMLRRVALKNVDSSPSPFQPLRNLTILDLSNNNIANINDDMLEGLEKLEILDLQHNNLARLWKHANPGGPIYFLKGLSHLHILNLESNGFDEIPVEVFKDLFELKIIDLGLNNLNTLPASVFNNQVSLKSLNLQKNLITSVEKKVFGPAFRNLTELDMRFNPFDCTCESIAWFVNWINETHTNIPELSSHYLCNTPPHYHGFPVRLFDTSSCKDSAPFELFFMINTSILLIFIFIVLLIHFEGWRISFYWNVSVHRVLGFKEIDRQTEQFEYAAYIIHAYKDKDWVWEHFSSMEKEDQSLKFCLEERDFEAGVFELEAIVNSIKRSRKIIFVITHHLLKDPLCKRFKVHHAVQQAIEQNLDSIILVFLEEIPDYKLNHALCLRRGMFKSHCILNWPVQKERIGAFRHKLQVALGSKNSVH

[3] = Metabolic stability in human serum assessed as full length product remaining after 10 mins by HPLC; format: ADME, cell-free; conditions: read-out: Stability
Method in brief: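 About 0.5 A260 units compound in 1% human serum in PBS, 37 °C; aliquot taken at 10 min, analysed by anion-exchange HPLC for percent intact full-length product.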

[4] = target: T1, Toll-like receptor 8 (Homo sapiens) (UniProt Q9NR97); assay: Activation of human TLR8 expressed in HEK293XL assessed as fold induction of NF-kappaB activity at 50 ug/ml after 18 hrs by reporter gene assay relative to control
T1 sequence (whole entry): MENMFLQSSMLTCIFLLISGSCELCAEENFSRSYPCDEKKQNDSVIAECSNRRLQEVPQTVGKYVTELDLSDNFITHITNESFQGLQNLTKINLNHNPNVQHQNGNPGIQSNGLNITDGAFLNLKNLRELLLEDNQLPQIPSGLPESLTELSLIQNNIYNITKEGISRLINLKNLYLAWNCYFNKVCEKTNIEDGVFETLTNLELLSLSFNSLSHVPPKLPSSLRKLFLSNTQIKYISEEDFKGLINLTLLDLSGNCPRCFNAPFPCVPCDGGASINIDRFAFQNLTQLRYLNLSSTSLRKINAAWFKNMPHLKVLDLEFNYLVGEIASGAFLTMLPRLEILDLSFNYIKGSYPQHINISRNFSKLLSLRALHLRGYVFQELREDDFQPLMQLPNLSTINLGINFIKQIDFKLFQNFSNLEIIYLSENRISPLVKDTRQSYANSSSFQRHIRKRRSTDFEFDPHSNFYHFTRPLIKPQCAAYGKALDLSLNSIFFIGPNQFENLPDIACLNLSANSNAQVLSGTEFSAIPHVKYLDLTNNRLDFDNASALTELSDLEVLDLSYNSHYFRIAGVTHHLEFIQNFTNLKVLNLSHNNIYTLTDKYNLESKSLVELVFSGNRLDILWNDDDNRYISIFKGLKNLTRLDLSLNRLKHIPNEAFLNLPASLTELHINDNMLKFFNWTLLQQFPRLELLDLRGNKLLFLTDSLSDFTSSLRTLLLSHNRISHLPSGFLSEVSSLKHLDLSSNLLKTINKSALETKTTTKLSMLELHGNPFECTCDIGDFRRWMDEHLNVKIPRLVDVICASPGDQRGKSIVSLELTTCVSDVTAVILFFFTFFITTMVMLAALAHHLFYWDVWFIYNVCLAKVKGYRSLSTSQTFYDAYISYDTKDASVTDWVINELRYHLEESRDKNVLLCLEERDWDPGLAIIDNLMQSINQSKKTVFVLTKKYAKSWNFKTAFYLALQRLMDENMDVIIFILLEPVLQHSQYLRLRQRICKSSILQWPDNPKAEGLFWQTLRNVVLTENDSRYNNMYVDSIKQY
Method in brief: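 HEK293 cells stably expressing human TLR7 or TLR8, transiently transfected with SEAP reporter plasmid; medium replaced, SIMRA compounds added, 18 h incubation. Supernatant SEAP measured by QuantiBlue; expressed as fold increase in NF-κB activity over PBS control. Tabulated data at 50 μg/mL, representative of three independent experiments.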

Homo sapiens = species on record: Homo sapiens; assay: Ratio of human TLR7 activity to human TLR8 activity
Method in brief: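 TLR7/TLR8 ratio computed from fold NF-κB (SEAP reporter) activation in HEK293 cells stably expressing human TLR7 versus TLR8, compounds at 50 μg/mL, 18 h exposure; representative of three independent experiments.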

Splenocyte [5] = assay: Immunomodulatory activity in C57BL/6 mouse splenocytes bearing TLR7 receptor assessed as IL6 release at 100 ug/ml after 24 hrs by ELISA; format: functional, cell-based; method in brief: as §1

Row | Activity (Splenocyte [1]) | Activity [2] | remaining at 10 min [3] [%] | fold change (FC) [4] | Ratio (Homo sapiens) | Activity (Splenocyte [5]) | Compound
1 | Active | inactive | 84 | 4.9 | 3 | Active | Nc1ccn([C@@H]2O[C@H](COP(=O)(S)O[C@H]3[C@@H](O)[C@H](n4cnc5c(N)ncnc54)O[C@@H]3CO)[C@@H](OP(=O)(S)OC[C@H]3O[C@@H](n4ccc(=O)[nH]c4=O)[C@H](O)[C@@H]3OP(=O)(S)OC[C@H]3O[C@@H](n4ccc(=O)[nH]c4=O)[C@H](O)[C@@H]3OP(=O)(S)OC[C@H]3O[C@@H](n4ccc5c(=O)[nH]c(N)nc54)[C@H](O)[C@@H]3OP(=O)(S)OC[C@H]3O[C@@H](n4cnc5c(N)ncnc54)[C@H](O)[C@@H]3OP(=O)(S)OC[C@H]3O[C@@H](n4cnc5c(N)ncnc54)[C@H](O)[C@@H]3OP(=O)(S)OC[C@H]3O[C@@H](n4ccc(N)nc4=O)[C@H](O)[C@@H]3OP(=O)(S)OC[C@H]3O[C@@H](n4ccc(=O)[nH]c4=O)[C@H](O)[C@@H]3OP(=O)(S)OC[C@H]3O[C@@H](n4ccc(=O)[nH]c4=O)[C@H](O)[C@@H]3OP(=O)(S)OC[C@H]3O[C@@H](n4ccc5c(=O)[nH]c(N)nc54)[C@H](O)[C@@H]3OP(=O)(S)OCC(O)COP(=O)(S)O[C@H]3[C@@H](O)[C@H](n4ccc5c(=O)[nH]c(N)nc54)O[C@@H]3COP(=O)(S)O[C@H]3[C@@H](O)[C@H](n4ccc(=O)[nH]c4=O)O[C@@H]3COP(=O)(S)O[C@H]3[C@@H](O)[C@H](n4ccc(=O)[nH]c4=O)O[C@@H]3COP(=O)(S)O[C@H]3[C@@H](O)[C@H](n4ccc(N)nc4=O)O[C@@H]3COP(=O)(S)O[C@H]3[C@@H](O)[C@H](n4cnc5c(N)ncnc54)O[C@@H]3COP(=O)(S)O[C@H]3[C@@H](O)[C@H](n4cnc5c(N)ncnc54)O[C@@H]3COP(=O)(S)O[C@H]3[C@@H](O)[C@H](n4ccc5c(=O)[nH]c(N)nc54)O[C@@H]3COP(=O)(S)O[C@H]3[C@@H](O)[C@H](n4ccc(=O)[nH]c4=O)O[C@@H]3COP(=O)(S)O[C@H]3[C@@H](O)[C@H](n4ccc(=O)[nH]c4=O)O[C@@H]3COP(=O)(S)O[C@H]3[C@@H](O)[C@H](n4ccc(N)nc4=O)O[C@@H]3COP(=O)(S)O[C@H]3[C@@H](O)[C@H](n4cnc5c(N)ncnc54)O[C@@H]3CO)[C@H]2O)c(=O)n1 (stereo partly drawn)
2 | Active | inactive | 63 | 0.7 | 8.7 | Active | Nc1ccn([C@@H]2O[C@H](COP(=O)(S)O[C@H]3[C@@H](O)[C@H](n4ccc(N)nc4=O)O[C@@H]3COP(=O)(S)O[C@H]3[C@@H](O)[C@H](n4cnc5c(N)ncnc54)O[C@@H]3COP(=O)(S)O[C@H]3[C@@H](O)[C@H](n4ccc5c(=O)[nH]c(N)nc54)O[C@@H]3COP(=O)(S)O[C@H]3[C@@H](O)[C@H](n4ccc(=O)[nH]c4=O)O[C@@H]3COP(=O)(S)O[C@H]3[C@@H](O)[C@H](n4ccc(=O)[nH]c4=O)O[C@@H]3COP(=O)(S)O[C@H]3[C@@H](O)[C@H](n4ccc(N)nc4=O)O[C@@H]3COP(=O)(S)O[C@H]3[C@@H](O)[C@H](n4cnc5c(N)ncnc54)O[C@@H]3CO)[C@@H](OP(=O)(S)OC[C@H]3O[C@@H](n4ccc(=O)[nH]c4=O)[C@H](O)[C@@H]3OP(=O)(S)OC[C@H]3O[C@@H](n4ccc5c(=O)[nH]c(N)nc54)[C@H](O)[C@@H]3OP(=O)(S)OC[C@H]3O[C@@H](n4ccc(=O)[nH]c4=O)[C@H](O)[C@@H]3OP(=O)(S)OCC(O)COP(=O)(S)O[C@H]3[C@@H](O)[C@H](n4ccc(=O)[nH]c4=O)O[C@@H]3COP(=O)(S)O[C@H]3[C@@H](O)[C@H](n4ccc5c(=O)[nH]c(N)nc54)O[C@@H]3COP(=O)(S)O[C@H]3[C@@H](O)[C@H](n4ccc(=O)[nH]c4=O)O[C@@H]3COP(=O)(S)O[C@H]3[C@@H](O)[C@H](n4ccc(N)nc4=O)O[C@@H]3COP(=O)(S)O[C@H]3[C@@H](O)[C@H](n4ccc(N)nc4=O)O[C@@H]3COP(=O)(S)O[C@H]3[C@@H](O)[C@H](n4cnc5c(N)ncnc54)O[C@@H]3COP(=O)(S)O[C@H]3[C@@H](O)[C@H](n4ccc5c(=O)[nH]c(N)nc54)O[C@@H]3COP(=O)(S)O[C@H]3[C@@H](O)[C@H](n4ccc(=O)[nH]c4=O)O[C@@H]3COP(=O)(S)O[C@H]3[C@@H](O)[C@H](n4ccc(=O)[nH]c4=O)O[C@@H]3COP(=O)(S)O[C@H]3[C@@H](O)[C@H](n4ccc(N)nc4=O)O[C@@H]3COP(=O)(S)O[C@H]3[C@@H](O)[C@H](n4cnc5c(N)ncnc54)O[C@@H]3CO)[C@H]2O)c(=O)n1 (stereo partly drawn)
3 | Active | inactive | 76 | 0.7 | 19.6 | Active | Nc1ccn([C@@H]2O[C@H](COP(=O)(S)O[C@H]3[C@@H](O)[C@H](n4ccc5c(=O)[nH]c(N)nc54)O[C@@H]3COP(=O)(S)O[C@H]3[C@@H](O)[C@H](n4cnc5c(N)ncnc54)O[C@@H]3COP(=O)(S)O[C@H]3[C@@H](O)[C@H](n4cnc5c(N)ncnc54)O[C@@H]3COP(=O)(S)O[C@H]3[C@@H](O)[C@H](n4ccc5c(=O)[nH]c(N)nc54)O[C@@H]3COP(=O)(S)O[C@H]3[C@@H](O)[C@H](n4ccc(=O)[nH]c4=O)O[C@@H]3COP(=O)(S)O[C@H]3[C@@H](O)[C@H](n4ccc(=O)[nH]c4=O)O[C@@H]3COP(=O)(S)O[C@H]3[C@@H](O)[C@H](n4cnc5c(N)ncnc54)O[C@@H]3COP(=O)(S)O[C@H]3[C@@H](O)[C@H](n4cnc5c(N)ncnc54)O[C@@H]3CO)[C@@H](OP(=O)(S)OC[C@H]3O[C@@H](n4ccc(=O)[nH]c4=O)[C@H](O)[C@@H]3OP(=O)(S)OC[C@H]3O[C@@H](n4ccc5c(=O)[nH]c(N)nc54)[C@H](O)[C@@H]3OP(=O)(S)OCC(O)COP(=O)(S)O[C@H]3[C@@H](O)[C@H](n4ccc5c(=O)[nH]c(N)nc54)O[C@@H]3COP(=O)(S)O[C@H]3[C@@H](O)[C@H](n4ccc(=O)[nH]c4=O)O[C@@H]3COP(=O)(S)O[C@H]3[C@@H](O)[C@H](n4ccc(N)nc4=O)O[C@@H]3COP(=O)(S)O[C@H]3[C@@H](O)[C@H](n4ccc5c(=O)[nH]c(N)nc54)O[C@@H]3COP(=O)(S)O[C@H]3[C@@H](O)[C@H](n4cnc5c(N)ncnc54)O[C@@H]3COP(=O)(S)O[C@H]3[C@@H](O)[C@H](n4cnc5c(N)ncnc54)O[C@@H]3COP(=O)(S)O[C@H]3[C@@H](O)[C@H](n4ccc5c(=O)[nH]c(N)nc54)O[C@@H]3COP(=O)(S)O[C@H]3[C@@H](O)[C@H](n4ccc(=O)[nH]c4=O)O[C@@H]3COP(=O)(S)O[C@H]3[C@@H](O)[C@H](n4ccc(=O)[nH]c4=O)O[C@@H]3COP(=O)(S)O[C@H]3[C@@H](O)[C@H](n4cnc5c(N)ncnc54)O[C@@H]3COP(=O)(S)O[C@H]3[C@@H](O)[C@H](n4cnc5c(N)ncnc54)O[C@@H]3CO)[C@H]2O)c(=O)n1 (stereo partly drawn)
